Published values gathered from unrelated publications.
Compare with care: the assays were run in different laboratories.
Cell line: PANC-1
Read-out: cell growth or viability

| SMILES | method | time | measurement | result |
| --- | --- | --- | --- | --- |
| COc1ccc(C(=O)O[C@@H]2CN3Cc4c(cc5c(c4OC)OCO5)[C@@]24C=C[C@H](OC)C[C@@H]34)cc1 | WST-1 | – | IC50 | > 10 µM |
| O=C(O)c1cc(O)c(O)c(O)c1 | MTT | – | IC50 | 17.9 µM |
| Cc1ccc2[nH]c(=O)c3cc(C(=O)NCCCN(C)Cc4ccccc4)sc3c2c1 | MTT | 24 h | IC50 | 16.8 µM |
| CCN(CC)CCCC(C)Nc1cnc(C(=O)Nc2cc(F)cc3cccnc23)cn1 (centres unmarked) | MTT | – | IC50 | 7.2 µM |
| Cc1ncsc1-c1ccc(CNC(=O)[C@@H]2C[C@@H](O)CN2C(=O)[C@@H](NC(=O)CCCCCCCCCCCC(=O)NCCCCC#Cc2cccc(-c3nn(-c4nc(C(=O)O)cs4)c(CC4CC4)c3Cc3ccc(S(N)(=O)=O)cc3)c2)C(C)(C)C)cc1 | CCK-8 | 72 h | GI50 | 16.1 µM |
| COc1cc(Nc2nccc(-c3cnn4nc(OC)ccc34)n2)cc(C(F)(F)F)c1 | ATP luminescence | – | IC50 | 0.76 µM |
| COc1c2c(cc3c1OCO3)[C@]13C=C[C@H](OC)C[C@H]1N(C2)C[C@H]3OC(=O)c1cccc(C)c1 | WST-1 | – | IC50 | > 10 µM |
| O=C(O)/C=C/c1ccc(O)c(O)c1 | MTT | – | IC50 | 4.1 µM |
| CNc1ncc2cc(-c3ccc(-c4cccc(C)n4)cc3Cl)c(=O)n(C[C@H]3OC[C@H](N)CO3)c2n1 | MTT | 24 h | IC50 | 23.2 µM |
| CC(C)C[C@H](NC(=O)[C@H](Cc1ccccc1)NC(=O)c1cnccn1)B(O)O | ATP luminescence | – | IC50 | 0.01 µM |
| CC(=O)c1ccc(/N=N/c2cc(/C=C/C(=O)O)ccc2O)cc1 | MTT | – | IC50 | > 50 µM |
| COc1cccc2c1C(=O)c1c(O)c3c(c(O)c1C2=O)C[C@@](O)(C(=O)CO)C[C@@H]3O[C@H]1C[C@H](N)[C@H](O)[C@H](C)O1 | WST-1 | 72 h | IC50 | 0.53 µM |
| CC(=O)c1ccc(N=Nc2c(C(=O)O)cc(O)c(O)c2O)cc1 | MTT | – | IC50 | 12.7 µM |
| COc1cccc(C(=O)O[C@@H]2CN3Cc4c(cc5c(c4OC)OCO5)[C@@]24C=C[C@H](OC)C[C@@H]34)c1 | WST-1 | – | IC50 | 8.7 µM |
